Results from different studies.
Each line is one published result; the experiments were not run side by side.
HDAC5: Histone deacetylase 5 (HDAC5, Homo sapiens, UniProt Q9UQL6)
CHEK1: Serine/threonine-protein kinase Chk1 (CHEK1, Homo sapiens, UniProt O14757)
PPARG: Peroxisome proliferator-activated receptor gamma (PPARG, Homo sapiens, UniProt P37231)

CCN(CC)Cc1ccc2cc(COC(=O)Nc3ccc(C(=O)NO)cc3)ccc2c1 — Kd (HDAC5; cell-free assay): > 30200 nM
CCCCc1nc2c(o1)c(N)nc1ccccc12 — EC50 (Toll-like receptor 8 (TLR8, Homo sapiens, UniProt Q9NR97); reporter gene; agonist): 12500 nM
CCn1cncc1Cn1c(CN2CCC(c3cccc(OCc4ccc(F)cc4F)n3)CC2)nc2ccc(C(=O)O)cc21 — EC50 (Glucagon-like peptide 1 receptor (GLP1R, Homo sapiens, UniProt P43220, L260F); cAMP; agonist; TR-FRET): 0.09 nM
OCc1ccc2c(c1)-c1n[nH]c(-c3ccc(-c4ccc(O)cc4)cc3)c1C2 — IC50 (CHEK1; enzyme activity; inhibitor): 4.4 nM
Cc1cnc(-c2ccc(-c3ccc(NC(=O)Nc4c(F)cc(F)cc4F)cc3F)c3c2C(=O)NC3)[nH]1 — Kd (Discoidin domain-containing receptor 2 (DDR2, Homo sapiens, UniProt Q16832); binding; competition with immobilised ligand): 3 nM
C#Cc1cccc(Nc2ncnc3cc(OC)c(OCCCCCCC(=O)NO)cc23)c1 — Kd (HDAC5; cell-free assay): > 30200 nM
CC[C@H](C)[C@H](NC(=O)[C@H](CC(=O)O)NC(=O)[C@H](CO)NC(=O)[C@@H](NC(=O)[C@H](Cc1ccccc1)NC(=O)[C@@H](NC(=O)CNC(=O)[C@H](CC(=O)O)NC(=O)[C@H](C)NC(=O)[C@@H](N)Cc1c[nH]cn1)[C@@H](C)O)[C@@H](C)O)C(=O)N[C@@H](CC(N)=O)C(=O)N[C@@H](CCCCN)C(=O)N[C@H](C(=O)N[C@@H](CC(C)C)C(=O)N[C@@H](CC(=O)O)C(=O)N[C@@H](CC(=O)O)C(=O)N[C@@H](CCSC)C(=O)N[C@@H](C)C(=O)N[C@@H](C)C(=O)N[C@@H](CCCCN)C(=O)N[C@@H](CCC(=O)O)C(=O)N[C@@H](Cc1ccccc1)C(=O)N[C@@H](CC(C)C)C(=O)N[C@@H](CCCCN)C(=O)N[C@@H](Cc1c[nH]c2ccccc12)C(=O)N[C@@H](CC(C)C)C(=O)N[C@H](C(=O)N[C@@H](CC(N)=O)C(=O)N[C@H](C(=O)N[C@@H](CCCCN)C(=O)N[C@H](C(=O)N[C@H](C(=O)N[C@@H](CCC(N)=O)C(=O)O)[C@@H](C)O)C(C)C)[C@@H](C)O)[C@@H](C)CC)[C@@H](C)CC — EC50 (Glucagon-like peptide 1 receptor (GLP1R, Homo sapiens, UniProt P43220); reporter gene; agonist; luciferase): 2.79 nM
Oc1ccc(-c2ccc(-c3[nH]nc4c3Cc3cc(O)ccc3-4)cc2)cc1 — IC50 (CHEK1; enzyme activity; inhibitor): 5.9 nM
Cc1ccc(-c2ccc(F)cc2COc2ccc(CCC(=O)O)cc2)cc1 — EC50 (PPARG; reporter gene; agonist; luciferase): > 100000 nM
Cc1cc2nc3c(=O)[nH]c(=O)nc-3n(C[C@H](O)[C@H](O)[C@H](O)COP(=O)(O)OP(=O)(O)OC[C@H]3O[C@@H](n4cnc5c(N)ncnc54)[C@H](O)[C@@H]3O)c2cc1C — Kd (YTH domain-containing family protein 2 (YTHDF2, Homo sapiens, UniProt Q9Y5A9); binding; lysate): 62 nM
COc1cc(-c2ccc3c(c2)Nc2ccc(OCCN4CCOCC4)cc2NC3=O)ccc1[N+](=O)[O-] — IC50 (CHEK1; enzyme activity; inhibitor): 24.5 nM
CCCCCCCC/C=C\CCCCCCCC(=O)O[C@H](CC(=O)[O-])C[N+](C)(C)C — EC50 (Pantothenate kinase 3 (PANK3, Homo sapiens, UniProt Q9H999); enzyme activity; inhibitor; radiometric): 600 nM
CCOC(=O)CCCCCOc1ccc(Cl)cc1NC(=O)Nc1cnc(C#N)cn1 — IC50 (CHEK1; enzyme activity; inhibitor): 380 nM
CC1(C)C=Cc2c(ccc3c2OC[C@@H](c2ccc(O)cc2O)C3)O1 — Kd (PPARG; binding; ITC): 14600 nM
COc1cc(NC(=O)CCCCCCC(=O)O)c(Cl)cc1NC(=O)Nc1cnc(C#N)cn1 — IC50 (CHEK1; enzyme activity; inhibitor): 57.9 nM
CCOCc1nc(O)c(-c2nnc(Cc3ccc(Cl)cn3)o2)c(O)c1-c1c(OC)cccc1OC — EC50 (Apelin receptor (Rattus norvegicus, UniProt Q9JHG3); cAMP; agonist): 0.02 nM
